Measurements from ChEMBL document CHEMBL1152757, “Stereoselective synthesis and biological evaluation of syn-1-amino-3-[18F]fluorocyclobutyl-1-carboxylic acid as a potential positron emission tomography brain tumor imaging agent” (Bioorg Med Chem, 2009).

Experiments:
Liver [1] = assay: Biodistribution in liver of rat 9L cells implanted Fischer rat at 15 to 30 uCi, iv after 60 mins by gamma-counter; format: ADME, organism-based; conditions: in vivo, 1 h
Summary of the method: (§1)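 Male Fischer 344 rats (125-175 g) implanted intracranially by stereotactic injection of 5 × 10^4 9L gliosarcoma cells. Used 10-12 days after implantation. Tracer given into the tail vein at 15-30 µCi in 0.1-0.3 mL sterile saline. Groups of 4 were sacrificed at 15, 30, 60 and 120 min. Tissues were weighed and gamma-counted against dose standards, and counts decay-corrected to %ID/g (mean ± SD). One-way ANOVA.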

Liver [2] = assay: Biodistribution in liver of rat 9L cells implanted Fischer rat at 15 to 30 uCi, iv after 120 mins by gamma-counter; format: ADME, organism-based; conditions: in vivo, 2 h; summary of the method: as §1
Pancreas [3] = assay: Biodistribution in pancreas of rat 9L cells implanted Fischer rat at 15 to 30 uCi, iv after 15 mins by gamma-counter; format: ADME, organism-based; conditions: in vivo, 0.25 h; summary of the method: as §1
Pancreas [4] = assay: Biodistribution in pancreas of rat 9L cells implanted Fischer rat at 15 to 30 uCi, iv after 30 mins by gamma-counter; format: ADME, organism-based; conditions: in vivo, 0.5 h; summary of the method: as §1
Pancreas [5] = assay: Biodistribution in pancreas of rat 9L cells implanted Fischer rat at 15 to 30 uCi, iv after 60 mins by gamma-counter; format: ADME, organism-based; conditions: in vivo, 1 h; summary of the method: as §1
Pancreas [6] = assay: Biodistribution in pancreas of rat 9L cells implanted Fischer rat at 15 to 30 uCi, iv after 120 mins by gamma-counter; format: ADME, organism-based; conditions: in vivo, 2 h; summary of the method: as §1
Spleen [7] = assay: Biodistribution in spleen of rat 9L cells implanted Fischer rat at 15 to 30 uCi, iv after 15 mins by gamma-counter; format: ADME, organism-based; conditions: in vivo, 0.25 h; summary of the method: as §1
Spleen [8] = assay: Biodistribution in spleen of rat 9L cells implanted Fischer rat at 15 to 30 uCi, iv after 30 mins by gamma-counter; format: ADME, organism-based; conditions: in vivo, 0.5 h; summary of the method: as §1
Spleen [9] = assay: Biodistribution in spleen of rat 9L cells implanted Fischer rat at 15 to 30 uCi, iv after 60 mins by gamma-counter; format: ADME, organism-based; conditions: in vivo, 1 h; summary of the method: as §1
Spleen [10] = assay: Biodistribution in spleen of rat 9L cells implanted Fischer rat at 15 to 30 uCi, iv after 120 mins by gamma-counter; format: ADME, organism-based; conditions: in vivo, 2 h; summary of the method: as §1
Kidney [11] = assay: Biodistribution in kidney of rat 9L cells implanted Fischer rat at 15 to 30 uCi, iv after 15 mins by gamma-counter; format: ADME, organism-based; conditions: in vivo, 0.25 h; summary of the method: as §1
Kidney [12] = assay: Biodistribution in kidney of rat 9L cells implanted Fischer rat at 15 to 30 uCi, iv after 30 mins by gamma-counter; format: ADME, organism-based; conditions: in vivo, 0.5 h; summary of the method: as §1
Kidney [13] = assay: Biodistribution in kidney of rat 9L cells implanted Fischer rat at 15 to 30 uCi, iv after 60 mins by gamma-counter; format: ADME, organism-based; conditions: in vivo, 1 h; summary of the method: as §1
Kidney [14] = assay: Biodistribution in kidney of rat 9L cells implanted Fischer rat at 15 to 30 uCi, iv after 120 mins by gamma-counter; format: ADME, organism-based; conditions: in vivo, 2 h; summary of the method: as §1
Muscle tissue [15] = assay: Biodistribution in muscle of rat 9L cells implanted Fischer rat at 15 to 30 uCi, iv after 15 mins by gamma-counter; format: ADME, organism-based; conditions: in vivo, 0.25 h; summary of the method: as §1
Muscle tissue [16] = assay: Biodistribution in muscle of rat 9L cells implanted Fischer rat at 15 to 30 uCi, iv after 30 mins by gamma-counter; format: ADME, organism-based; conditions: in vivo, 0.5 h; summary of the method: as §1
Muscle tissue [17] = assay: Biodistribution in muscle of rat 9L cells implanted Fischer rat at 15 to 30 uCi, iv after 60 mins by gamma-counter; format: ADME, organism-based; conditions: in vivo, 1 h; summary of the method: as §1
Muscle tissue [18] = assay: Biodistribution in muscle of rat 9L cells implanted Fischer rat at 15 to 30 uCi, iv after 120 mins by gamma-counter; format: ADME, organism-based; conditions: in vivo, 2 h; summary of the method: as §1
Brain [19] = assay: Biodistribution in brain of rat 9L cells implanted Fischer rat at 15 to 30 uCi, iv after 15 mins by gamma-counter; format: ADME, organism-based; conditions: in vivo, 0.25 h; summary of the method: as §1
Brain [20] = assay: Biodistribution in brain of rat 9L cells implanted Fischer rat at 15 to 30 uCi, iv after 30 mins by gamma-counter; format: ADME, organism-based; conditions: in vivo, 0.5 h; summary of the method: as §1
Brain [21] = assay: Biodistribution in brain of rat 9L cells implanted Fischer rat at 15 to 30 uCi, iv after 60 mins by gamma-counter; format: ADME, organism-based; conditions: in vivo, 1 h; summary of the method: as §1
Brain [22] = assay: Biodistribution in brain of rat 9L cells implanted Fischer rat at 15 to 30 uCi, iv after 120 mins by gamma-counter; format: ADME, organism-based; conditions: in vivo, 2 h; summary of the method: as §1
[23] = Biodistribution in tumor of rat 9L cells implanted Fischer rat at 15 to 30 uCi, iv after 15 mins by gamma-counter; format: ADME, organism-based, Neoplasm; conditions: in vivo, 0.25 h; summary of the method: as §1
[24] = Biodistribution in tumor of rat 9L cells implanted Fischer rat at 15 to 30 uCi, iv after 30 mins by gamma-counter; format: ADME, organism-based, Neoplasm; conditions: in vivo, 0.5 h; summary of the method: as §1
[25] = Biodistribution in tumor of rat 9L cells implanted Fischer rat at 15 to 30 uCi, iv after 60 mins by gamma-counter; format: ADME, organism-based, Neoplasm; conditions: in vivo, 1 h; summary of the method: as §1
[26] = Biodistribution in tumor of rat 9L cells implanted Fischer rat at 15 to 30 uCi, iv after 120 mins by gamma-counter; format: ADME, organism-based, Neoplasm; conditions: in vivo, 2 h; summary of the method: as §1
Bone = assay: Biodistribution in bone of rat 9L cells implanted Fischer rat at 15 to 30 uCi, iv after 15 mins by gamma-counter; format: ADME, organism-based, Bone element; conditions: in vivo, 0.25 h; summary of the method: as §1

In the case of `N[C@]1(C(=O)O)C[C@H]([18F])C1`, the Drug uptake (Liver [1]) is reported as 0.41 % ID/g, the Drug uptake (Liver [2]) is reported as 0.4 % ID/g and the Drug uptake (Pancreas [3]) is reported as 2.37 % ID/g. The Drug uptake (Pancreas [4]) was 3.36 % ID/g, the Drug uptake (Pancreas [5]) was 2.83 % ID/g and the Drug uptake (Pancreas [6]) was 2.78 % ID/g. The Drug uptake (Spleen [7]) was 0.68 % ID/g, the Drug uptake (Spleen [8]) was 0.61 % ID/g and the Drug uptake (Spleen [9]) was 0.52 % ID/g. For the same compound, the Drug uptake (Spleen [10]) was 0.4 % ID/g, the Drug uptake (Kidney [11]) was 0.76 % ID/g and the Drug uptake (Kidney [12]) was 0.8 % ID/g. It also gave a Drug uptake (Kidney [13]) of 0.7 % ID/g, a Drug uptake (Kidney [14]) of 0.56 % ID/g and a Drug uptake (Muscle tissue [15]) of 0.35 % ID/g. The Drug uptake (Muscle tissue [16]) was 0.43 % ID/g, the Drug uptake (Muscle tissue [17]) was 0.42 % ID/g and the Drug uptake (Muscle tissue [18]) was 0.39 % ID/g. For the same compound, the Drug uptake (Brain [19]) was 0.2 % ID/g, the Drug uptake (Brain [20]) was 0.18 % ID/g and the Drug uptake (Brain [21]) was 0.2 % ID/g. For the same compound, the Drug uptake (Brain [22]) was 0.25 % ID/g, the Drug uptake [23] was 1.4 % ID/g and the Drug uptake [24] was 2.1 % ID/g. For the same compound, the Drug uptake [25] was 1.48 % ID/g, the Drug uptake [26] was 1.93 % ID/g and the Drug uptake (Bone) was 0.25 % ID/g.
